This is a sample that favours compounds with a hit; in the whole collection about 4.1% have one here.
FLuc inh counter – Photinus pyralis luciferase inhibition counter-screen | P08659 | ATPLite firefly luciferase biochemical luminescence, 10 min | inhibition, % at 10 µM | 200,000 compounds, 1.5% hits;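 active = inhibition above about 50% when tested at 10 µM, limit read from the data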
Target sequence (P08659 whole entry, looked up): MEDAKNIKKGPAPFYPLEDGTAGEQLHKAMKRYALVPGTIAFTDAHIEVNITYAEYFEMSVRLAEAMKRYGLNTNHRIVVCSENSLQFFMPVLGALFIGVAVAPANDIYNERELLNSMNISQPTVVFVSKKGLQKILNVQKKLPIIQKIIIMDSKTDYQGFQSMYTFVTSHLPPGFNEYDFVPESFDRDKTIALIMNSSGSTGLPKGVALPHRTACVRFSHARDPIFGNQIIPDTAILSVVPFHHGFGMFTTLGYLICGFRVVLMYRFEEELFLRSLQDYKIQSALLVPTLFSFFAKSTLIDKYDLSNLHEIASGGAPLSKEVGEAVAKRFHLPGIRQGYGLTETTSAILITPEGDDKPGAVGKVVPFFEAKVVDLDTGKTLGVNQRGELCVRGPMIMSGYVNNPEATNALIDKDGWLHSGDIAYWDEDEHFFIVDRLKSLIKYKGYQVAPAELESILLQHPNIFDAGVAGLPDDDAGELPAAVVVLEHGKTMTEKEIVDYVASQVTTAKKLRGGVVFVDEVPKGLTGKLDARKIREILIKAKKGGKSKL
NF-kB neuron act – compounds increasing NF-kB expression in human neuronal cells. NF-kB reporter expression; stronger effect = higher value. fold change at 12.5 µM. 190,000 compounds, 1.6% hits; in the data active = fold change above about 3.3
APP 5'UTR act – APP 5'UTR luciferase reporter activation; SH-SY5Y APP 5'UTR luciferase reporter, luminescence; zero percent = DMSO vehicle wells; activation, % at 2 µM; 190,000 compounds, 1% hits;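 active = activation above a set limit, based on mean plus 3 SD of controls, cut at about 140% in these data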
FLuc stim CS – affects firefly luciferase, flagging false hits in luciferase stimulation screens. 200,000 tested, under 10 active. ATPlite luciferase biochemical, luminescence, 10 min; 0 = ATP-free wells, 1 = DMSO control. P08659. AID 1027. activation factor at 10 µM;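 active = luciferase activation factor, scaled between plate controls, of at least 2 with compound at 10 µM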
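System: luciferase plus luciferin reagent, cell-free; medium: PBS as buffer for the ATP substrate; dosing: test compounds dosed from 2 mM stocks in 100% DMSO; timing: 10 min post-reagent at room temperature; measured by: luminescence measurement of luciferase light output; evaluation: luciferase activation, seen as luminescence increase over controls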
STAT1 act – activators of IFN-gamma induced STAT1 signaling. AID 932. NIH 3T3 STAT1-luciferase reporter, luminescence; 100% = IFN-gamma alone, no compound. activation (% of control), % at 5.5 µM. 200,000 compounds, 2.6% hits;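 active = activation above the screen-wide mean activation plus 3 SD, cut at about 130% in these data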;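 note: raw ratio to IFN-gamma control signal so 100% means no change and 0% no light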
An asterisk follows results filed as active; x = not tested or not shown.

SMILES	FLuc inh counter	NF-kB neuron act	APP 5'UTR act	FLuc stim CS	STAT1 act
CCc1nc(Sc2nc(C)cc(C)n2)c2oc3ccccc3c2n1	-6	4.3*	x	1.1	92
Cc1csc(=NC(=O)c2ccccc2)n1C	31	3.6*	102	0.7	127
CCc1cc(C(=O)NNC(=S)Nc2ccccc2C)cs1	50	4.3*	120	0.5	119
CCOC(=O)C1(CCCc2ccccc2)CCN(C(=O)CN2CCOC2=O)CC1	-1	1.2	-5	1	102
COc1ccc(-c2ccc(-c3noc(-c4ccco4)n3)c(OC)n2)cc1	-4	1.2	14	1	110
Cn1c(=O)c(C(=O)Nc2ccccn2)c(O)c2ccccc21	67*	4.5*	3	0.3	121
CN(C1CCCCC1)S(=O)(=O)c1ccc2c(c1)c(=O)c(C(=O)NCCCN1CCCC1)cn2C	-9	1.1	x	1.1	101
CCOc1ccc(-c2cc(C(=O)N3CCN(c4ccccn4)CC3)c3ccccc3n2)cc1	90*	1.3	36	0.1	116
O=S(=O)(c1ccccc1)c1cnn2c(C(F)(F)F)cc(-c3ccccc3)nc12	-10	0.98	-4	1.1	99
COc1cccc(NC(=O)Nc2cc(C(=O)O)ccc2C)c1	3	1	-9	1	101
ClCc1csc(-c2ccc(Cl)cc2)n1	0	1.4	21	1	104
CCCN1C(=O)/C(=C/c2c(NCCCOC(C)C)nc3c(C)cccn3c2=O)SC1=S	-6	1.1	11	1.1	101
Cc1ccc(C(=O)NCCn2ccc3ccccc32)cc1[N+](=O)[O-]	-6	1.3	-3	1.1	111
COc1cc(/C(C)=N/Nc2ccc(C(=O)O)cc2)cc(OC)c1OC	-4	1.2	66	1	96
Cc1nn(-c2ccccc2)c(Cl)c1/C=N/Nc1ccc(Cl)c(C(=O)O)c1	87*	10*	74	0.1	62
c1ccc2sc(-c3ccc4c(c3)OCO4)nc2c1	89*	6.3*	168*	0.1	96
Cc1cc2nc(-c3ccc(SCC(=O)Nc4ccc(S(=O)(=O)N5CCCC5)cc4)nc3)[nH]c2cc1C	72*	2.9	153*	0.3	140*
Cn1nc(C(=O)NCCN2CCOCC2)c2ccccc2c1=O	-3	1.2	6	1	98
CCCN1C(=O)C2(C(C(=O)c3ccc(C)o3)=C(O)C(=O)N2CCCN2CCOCC2)c2ccccc21 (stereo not drawn)	-6	0.9	1	1.1	101
CC1N(C)c2cc(NC(=O)c3ccco3)ccc2C1(C)C (stereo not drawn)	49	0.27	113	0.5	143*
CS(=O)(=O)NN1C(=O)c2ccccc2NC1c1cccc(O)c1 (stereo not drawn)	-1	1.1	14	1	98
Cc1cccc(/C=C/C(=O)c2ccc(N3CCOCC3)cc2)c1	22	0.9	-1	0.8	105
Cc1c(/C=C/C(=O)c2ccc(Cl)s2)cnn1C	62*	2.1	92	0.4	106
CCc1nnc(NS(=O)(=O)c2ccc(N=Cc3c(C)[nH]n(-c4ccc(C)c(C)c4)c3=O)cc2)s1	66*	1.2	-7	0.3	111
O=C(NC(=S)Nc1ccc(N2CCCCC2)cc1)c1cccs1	36	1.5	136*	0.6	148*
SMILES	FLuc inh counter	NF-kB neuron act	APP 5'UTR act	FLuc stim CS	STAT1 act
Cc1nc2ccc(NC(=O)c3ccc(N4C(=O)CCC4=O)cc3)cc2s1	-2	1.1	11	1	94
Nc1cc(Cl)nc(N/N=C/c2c(O)ccc3ccccc23)n1	29	4.4*	18	0.7	96
CN1C(=O)c2ccccc2N(C)C1c1ccc2c(c1)OCO2 (stereo not drawn)	-4	1.1	2	1	97
NNC(=O)CN(CCc1ccccc1)S(=O)(=O)c1ccc(Cl)cc1	-6	0.96	27	1.1	98
Cc1cnc(NC(=O)C2COc3ccccc3O2)s1 (stereo not drawn)	52*	2.6	144*	0.5	107
Cn1ccnc1SCC(=O)Nc1nc2ccccc2s1	1	0.88	27	1	134*
CCCc1cc2c(=O)c(-c3ccc4c(c3)OCCO4)coc2cc1OC(=O)c1ccco1	8	2.5	90	0.9	99
COC(=O)c1cccc(N2C(=O)C(Cl)=C(N3CCOCC3)C2=O)c1	2	1.1	-2	1	94
CCn1c2ccccc2c2cc(Nc3cc(C)nc4ncnn34)ccc21	-8	4.4*	-96	1.1	103
Cc1ccsc1/C=N\NC(=O)c1n[nH]c2c1CCC2	71*	4.8*	26	0.3	121
Cc1nc(NC(=O)c2ccc(Br)o2)sc1C	40	4.7*	121	0.6	130*
Cc1ccc(/C=C/C(=O)c2ccc(N3CCOCC3)cc2)s1	94*	3.3	106	0.1	135*
Cc1ncc(CN2CCN(Cc3ccccc3)C(CCO)C2)s1 (stereo not drawn)	-5	0.99	3	1.1	92
O=C(Nc1ccc(N2CCOCC2)cc1)c1cc2ccccc2o1	41	2.5	91	0.6	171*
COc1ccc2c(c1)sc1nc(-c3ccccc3)cn12	97*	0.63	-87	0	34
C/C(=N\NC(=O)c1ccccc1C)c1ccc(NC(=O)c2cccs2)cc1	-2	1.1	95	1	116
O=C(COC(=O)c1ccccn1)c1ccc(Br)cc1	63*	1.1	4	0.4	102
CCOC(=O)CSc1nc(C)c(C(=O)OCC)s1	-2	1.4	5	1	94
Cc1ccc2cc(N)ccc2n1	-4	1.2	0	1	100
Cc1cc(=O)oc2cc(OCC3CC(c4ccccc4)=NO3)ccc12 (stereo not drawn)	1	1.4	-4	1	106
COC(=O)c1ccc2nc(NC(=O)C(C)C)sc2c1	60*	6*	96	0.4	134*
CCOC(=S)SCc1cn2cccc(C)c2n1	1	3.8*	12	1	95
Cc1ccc(OC(=O)c2sc3ncn(C)c(=O)c3c2C)cc1	2	3.4*	129	1	136*
O=C(NC(=S)Nc1ccc(Cl)cn1)c1cccs1	68*	4*	186*	0.3	194*
Cn1cc(Cl)c(C(=O)Nc2nc3ccc([N+](=O)[O-])cc3s2)n1	13	1.8	18	0.9	105
COc1cccc(-n2nc(C#N)c(Cl)cc2=O)c1	-6	0.12	-91	1.1	83
CN(Cc1ccccc1)S(=O)(=O)c1ccc(NS(=O)(=O)Cc2ccccc2)cc1	-8	0.94	-13	1.1	101
CC(OC(=O)C1CC(O)CN1S(=O)(=O)c1ccccc1[N+](=O)[O-])C(=O)N1CCCCC1 (stereo not drawn)	-2	1.2	-2	1	99
Cc1cc(C)n2nc(SCC(=O)c3cc(C)n(CC4CCCO4)c3C)nc2n1 (stereo not drawn)	6	1.5	-30	0.9	79
O=S(=O)(c1ccccc1)N1CCN(CC2CC3C=CC2C3)CC1 (stereo not drawn)	-7	0.98	10	1.1	97

High-throughput results as filed in PubChem.
